Values belong to the compound of their own block, whether it stands above or below them.
How the values were obtained:
GFP-ODC [1] = assay: Cell-based GFP-ODC AlphaLISA; design: species or system human; conditions: for reduction of the GFP-ODC AlphaLISA signal: 8-point titration, fresh powder stocks; for IC50: Homo sapiens, HEK-293T, read-out: IC50 of the AlphaLISA signal
In short: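 HEK-293T cells stably expressing GFP-ODC, from a flow-sorted medium-GFP expressor pool, were plated at 10,000 cells/well in phenol red-free DMEM and dosed with compound or DMSO at plating. Cells were lysed in Surefire lysis buffer with shaking for 30 min at RT. Biotinylated anti-ODC plus anti-GFP acceptor bead (10× mix) went on for 1 h in the dark, then streptavidin donor bead for 30 min. Alpha signal read. Wells without anti-ODC served as negative control.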

26S proteasome = assay: Small peptide; type: biochemical; conditions: only at the highest concentration
GFP-ODC [2] = assay: Cellular degradation of GFP-ODC; type: cell-based, human; conditions: 16 h, HEK-293T stably expressing GFP-ODC
In short: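 HEK-293T stably expressing GFP-ODC were grown to 80% confluency in 60 mm plates and treated 16 h with compound or DMSO. Controls: 5 μM bortezomib, 20 μM chlorpromazine. Cells were pelleted, PBS-washed and lysed in RIPA with protease inhibitors (20 min on ice). Western blot followed; only the full-length 75 kDa GFP-ODC band was quantified, in triplicate.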

[3] = tested on: human constitutive 20S proteasome; assay: Small peptide; type: biochemical; conditions: for max fold increase, chymotrypsin-like site: Suc-LLVY-AMC; for max fold increase, caspase-like site: Z-LLE-AMC
In short: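 Human constitutive 20S proteasome (1 nM) in 38 mM Tris-HCl, 100 mM NaCl, pH 7.8 was preincubated with compound (8-point, 1.25–80 μM) at 37 °C. AMC substrates were added alone (final Suc-LLVY-AMC 20 µM, Z-LLE-AMC 20 µM, Boc-LRR-AMC 40 μM) or combined (6.67 μM each final). Fluorescence (380/460 nm) was read over 1 h at 37 °C. Hydrolysis rate was expressed as fold change versus vehicle.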

[4] = Cell viability, parallel CellTiter-Glo assay; type: cell-based, human; conditions: human, HEK-293T cells stably expressing GFP-ODC
HEK-293T cells = assay: Cell viability, parallel CellTiter-Glo assay; type: cell-based, human; conditions: HEK-293T cells stably expressing GFP-ODC, 8-point titration
EGFR = conditions: read-out: IC50 for EGFR tyrosine kinase inhibition; reported value; cited from earlier work
[5] = Solubility observed in the AlphaLISA dose response; type: physicochemical; conditions: at higher concentrations of the dose response
K48 ubiquitin = assay: Cellular K48 ubiquitin levels; type: cell-based, human; conditions: same cell lysates as the GFP-ODC western blot
[6] = tested on: purified human 20S proteasome; assay: In vitro degradation of α-synuclein by purified 20S proteasome; type: biochemical; conditions: 3 h, compared to untreated proteasome
In short: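 Purified human 20S proteasome in 50 mM HEPES, 5 mM DTT, pH 7.2 was preincubated with compound or DMSO for 45 min at 37 °C. Purified α-synuclein was then added and incubated 3 h at 37 °C; final reaction was 0.3 μM α-synuclein and 10 nM proteasome. GAPDH (0.5 μM) was added as loading control. α-Synuclein remaining was quantified by western blot versus DMSO.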

[7] = combination of the three fluorogenic peptide probes

Compound: CC(C)C[C@H]1C(=O)N2CCC[C@H]2[C@]2(O)O[C@](NC(=O)[C@@H]3C=C4c5cccc6[nH]c(Br)c(c56)C[C@H]4N(C)C3)(C(C)C)C(=O)N12 [bromocriptine]
reduction of the GFP-ODC AlphaLISA signal (GFP-ODC [1]): did not reduce the AlphaLISA signal below 50% (Figure S2) or did not reduce the AlphaLISA signal without significant cell death

Compound: COc1cc2nc(N3CCN(C(=O)c4ccco4)CC3)nc(N)c2cc1OC [prazosin]
reduction of the GFP-ODC AlphaLISA signal (GFP-ODC [1]): did not reduce the AlphaLISA signal below 50% (Figure S2) or did not reduce the AlphaLISA signal without significant cell death
activation of the 26S proteasome (26S proteasome): 2.5- to 3 fold
full-length GFP-ODC remaining (GFP-ODC [2]; 20 μM compound): 84%
max fold increase, chymotrypsin-like site [3]: 3.5 fold
max fold increase, caspase-like site [3]: 5.8 fold
overall max fold increase of 20S proteasome activity [3, 7]: 4.5 fold

Compound: CN1CCN(CC/C=C2/c3ccccc3Sc3ccc(S(=O)(=O)N(C)C)cc32)CC1 [thiothixene]
reduction of the GFP-ODC AlphaLISA signal (GFP-ODC [1]): did not reduce the AlphaLISA signal below 50% (Figure S2) or did not reduce the AlphaLISA signal without significant cell death

IC50 (GFP-ODC [1]): 4.8 µM
Compound: CCN(CC)CCCC(C)Nc1c2ccc(Cl)cc2nc2ccc(OC)cc12 (centres unmarked) [Quinacrine]

activation of the 26S proteasome (26S proteasome): 2 fold
overall max fold increase of 20S proteasome activity [3, 7]: 6.3 fold
Compound: CN(C)CCCN1c2ccccc2Sc2ccc(Cl)cc21 [CPZ, chlorpromazine]
full-length GFP-ODC remaining (GFP-ODC [2]; 20 μM compound): 97%
catalytic sites of the 20S proteasome activated ([3]; individual fluorogenic peptide substrates): only activated the chymotrypsin-like site

Compound: CNCCC(Oc1ccc(C(F)(F)F)cc1)c1ccccc1 (centres unmarked) [fluoxetine]
reduction of the GFP-ODC AlphaLISA signal (GFP-ODC [1]): did not reduce the AlphaLISA signal below 50% (Figure S2) or did not reduce the AlphaLISA signal without significant cell death

Compound: CCN(CC)CCNc1ccc(CO)c2sc3ccccc3c(=O)c12 [Hycanthone]
IC50 (GFP-ODC [1]): 15.1 µM
CC50 [4]: 69.7 µM

Compound: O=C(N/N=C/c1ccc([N+](=O)[O-])o1)c1ccc(O)cc1 [nifuroxazide]
cell cytotoxicity (HEK-293T cells): low cytotoxicity

Compound: CC(C)[C@]12O[C@H]1[C@@H]1O[C@]13[C@]1(O[C@H]1C[C@H]1C4=C(CC[C@@]13C)C(=O)OC4)[C@@H]2O [triptolide]
reduction of the GFP-ODC AlphaLISA signal (GFP-ODC [1]): significantly decreased the AlphaLISA signal but not in a dose-dependent manner

IC50 (GFP-ODC [1]): 5.4 µM
activation of the 26S proteasome (26S proteasome): 2.5- to 3 fold
solubility [5]: poor solubility at higher concentrations
max fold increase, trypsin-like site ([3]; Boc-LRR-AMC): 5.9 fold
max fold increase, chymotrypsin-like site [3]: 5.1 fold
max fold increase, caspase-like site [3]: 3.1 fold
overall max fold increase of 20S proteasome activity [3, 7]: 5.7 fold
EC200, concentration at which the rate of proteolysis was doubled compared to the vehicle control ([3]; combination of the three fluorogenic peptide probes, 1 nM 20S): 12 µM
α-synuclein remaining ([6]; 10 μM compound): 68%
α-synuclein remaining ([6]; 20 μM compound): 48%
Compound: C#Cc1cccc(Nc2ncnc3cc(OCCOC)c(OCCOC)cc23)c1 [erlotinib]
IC50 (EGFR): 2 nM
full-length GFP-ODC remaining (GFP-ODC [2]; 10 μM compound): 34%
full-length GFP-ODC remaining (GFP-ODC [2]; 20 μM compound): 16%
cell cytotoxicity (HEK-293T cells): no significant cell cytotoxicity
effect on K48 ubiquitin / levels of ubiquitinylated proteins (K48 ubiquitin): no impact on the levels of ubiquitinylated proteins

Compound: CC(=O)S[C@@H]1CC2=CC(=O)CC[C@]2(C)[C@H]2CC[C@@]3(C)[C@@H](CC[C@@]34CCC(=O)O4)[C@H]12 [spironolactone]
cell cytotoxicity (HEK-293T cells): low cytotoxicity

Compound: COC(=O)C[C@](O)(CCCC(C)(C)O)C(=O)O[C@@H]1C(OC)=C[C@]23CCCN2CCc2cc4c(cc2[C@H]13)OCO4 [homoharringtonine]
reduction of the GFP-ODC AlphaLISA signal (GFP-ODC [1]): significantly decreased the AlphaLISA signal but not in a dose-dependent manner
